According to ChEMBL document CHEMBL4513216, “Probing the Open Global Health Chemical Diversity Library for Multistage-Active Starting Points for Next-Generation Antimalarials” (ACS Infect Dis, 2020):

Assay: Toxicity liver stage against HepG2, at 10uM
Format: cell-based
Parameters: test concentration 10 uM, cell line HepG2-A16-CD81EGFP
Conditions: human, HepG2-A16-CD81EGFP cells; read-out: INHIBITION
How it was run: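 Uninfected HepG2-A16-CD81EGFP cells, 3 × 10^3 per well, 1536-well, plated on prespotted compound at 10 μM final, parasite-free screening media added to match infected plates; puromycin 10 μM positive, DMSO 0.5% negative; run in parallel with 48 h PbLuc assay at 37 °C, 5% CO2; viability by CellTiter-Glo luminescence, normalized to controls.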

Row | Structure (SMILES) | cytotoxicity at 10 µM [%]
1 | CCOc1ncccc1NC(=O)N1CCC(n2cncn2)CC1 | 6.64
2 | FC(F)(F)c1cccc(C2(CNCc3cc[nH]c3)CCOCC2)c1 | -6.76
3 | CS(=O)(=O)CCOCCNc1ccc(Br)cn1 | -4.71
4 | COCCOc1ccc(F)cc1NCc1nc2ccccc2n1C | 6.29
5 | Cn1c(SCC2OCCc3ccccc32)n[nH]c1=O (configuration not stated) | -5.76
6 | CCc1nc(NS(=O)(=O)c2ccc(F)cc2C)no1 | -10.9
7 | Cc1nccc(CNC(=O)NCCOc2ccc(F)c(F)c2)n1 | -17
8 | CC(NC1CCN(CCS(C)(=O)=O)CC1)c1ccc(Cl)cc1 (configuration not stated) | -6.51
9 | CCOC(=O)NC(CNC(=O)c1ccccn1)CC(C)C (configuration not stated) | 10.2
10 | CN(Cc1nnc(C2CC2)n1C)C1CCN(Cc2ccccc2F)C1 (configuration not stated) | -15.1
11 | COCCn1c2c(ccc1=O)CCN(C(=O)NC1CC1)CC2 | 1.77
12 | O=c1cc(CN2CCCC2)nc2n1CCCN(CC1CC1)C2 | -111
13 | COCCCNc1nc(CNC(=O)C2CCC2)cc(-c2ccco2)n1 | -11
14 | Cc1ccccc1C(CNc1ncnc2c1CCNC2)N(C)C (configuration not stated) | 5.31
15 | CCC[C@@H]1CN(C(=O)c2cc(-c3cccs3)n(C)n2)C[C@H]1N(C)C | -1.84
16 | COc1cccc(-n2c(SCC(=O)O)nnc2-c2cn[nH]c2)c1 | -6.76
17 | Cc1ncsc1CCC(=O)N1CCCC1c1cccnc1 (configuration not stated) | 13.4
18 | Cn1c(Cn2cccn2)nnc1C1CCN(Cc2cccnc2)CC1 | 6.01
19 | Cc1cc(C(F)(F)F)cc(=O)n1CCCn1cnnn1 | 1.16

Row | Structure (SMILES) | cytotoxicity at 10 µM [%]
20 | CCc1c(C)nn(CCNC(=O)Cc2csc(C)n2)c1C | 0.129
21 | Cc1nc(C)n(CCCn2ccnc2-c2cc3n(n2)CCCNC3)n1 | 3.71
22 | CCc1cc(NC(C)(C)C)nc(N2CCOCC2)n1 | 0.393
23 | O=C(CCc1cn[nH]c1)N1C[C@H](CO)C[C@H](CN2CCOCC2)C1 | 2.72
24 | COCCc1noc(-c2ccc(N[C@H]3CCCCNC3=O)nc2)n1 | 6.9
25 | Cn1ccc2c(-c3ccc(NC4CC4)nn3)ccnc21 | 10.4
26 | Cc1ccc(CN2CCCC(c3nnc(CN4CCCC4)n3C)C2)s1 (configuration not stated) | 0.9
27 | CC(C)N1CC(C(=O)NCCc2csc(-c3ccncc3)n2)CC1=O (configuration not stated) | -21
28 | O=C(c1cnc(COc2ccccc2)nc1O)N1CCOCC1 | 2.55
29 | CCn1nc(CC(C)C)cc1C(=O)NCCn1cccc1 | -5.94
30 | CCn1cc(CN2CCCn3nc(CNC(=O)C4CCC4)cc3C2)cn1 | -11.6
31 | Cc1[nH]c(=O)c(C#N)cc1C(=O)N1C[C@@H](CN2CCCC2)C[C@H](CO)C1 | -8.08
32 | COc1ccc(-c2cc(N)on2)cc1 | -12.8
33 | c1cc(NC2CC3(CCN(Cc4cc[nH]n4)C3)C2)ncn1 (configuration not stated) | -4.71
34 | N#CCCN(C(=O)CN1CCCC1c1ccsc1)c1ccccc1 (configuration not stated) | -8.42
35 | COc1ccc(CCNC(=O)CN2CCCC2c2noc(C)n2)cc1 (configuration not stated) | 0.772
36 | Cc1ncc(C(=O)N2CCCC(n3nc(C)nc3C)C2)c(C(C)C)n1 (configuration not stated) | -1.81
37 | Cc1noc(CCCC(=O)NC(C)c2ccc(Cl)s2)n1 (configuration not stated) | -9.48
38 | CNC(=O)c1cc(C)n(-c2cccc(OC)c2)c1C | -18.1

Row | Structure (SMILES) | cytotoxicity at 10 µM [%]
39 | Cc1nn(-c2ccccc2)cc1C(=O)N1CCCC(n2ccnc2)C1 (configuration not stated) | -14.4
40 | CN(C)CC1CN(Cc2coc(-c3ccccc3)n2)CCO1 (configuration not stated) | -10.8
41 | CCn1cnnc1CNC(=O)N1CCCC1 | -3.3
42 | CCN1CCC(CNC(=O)C2(c3cccc(C)c3)CCCCC2)CC1 | -11.8
43 | CC(C)OCC(=O)N1CCCN(Cc2ccc(C#N)cc2)CC1 | -7.41
44 | O=C(NCCCN1CCCC1)c1n[nH]c(=O)c2ccccc12 | -6.62
45 | Cn1cnc2c1CCN(CCCc1ccccc1)C2 | -1.13
46 | O=C(NCC1CCCO1)c1cc(-c2ccncc2)c2cnccc2n1 (configuration not stated) | 1.05
47 | Cc1nc(CN2CCn3cc(CNC(=O)C4CCC4)nc3C2)cs1 | -6.52
48 | O=C(Nc1cccnc1)[C@@H]1C[C@H]2OCC[C@H]2N(Cc2ccsc2)C1 | 2.88
49 | COc1ccc(-c2cc(C3CCCNC3)ccn2)cc1 (configuration not stated) | 0.288
50 | O=C(Cc1cccs1)N1CCn2cc(Cn3cccn3)nc2C1 | -77.9
51 | CCN(CC)Cc1cc(=O)n2c(n1)CN(S(=O)(=O)C1CC1)CCC2 | 6.95
52 | O=C(Cc1cccnc1)N1CCC2(CC1)CCN(C1CCOCC1)C2 | -8.16
53 | COCCN1CCC2(CCN(Cc3cccs3)CC2)C1=O | 1.22
54 | Cn1cc(CN2CCC3(C2)CN(Cc2ccsc2)C3)cn1 | -11.2
55 | CCn1nnc2c1C(COCC(=O)N(C)C)CN(Cc1ccco1)C2 (configuration not stated) | -4.96
56 | O=C(N[C@@H]1CN(CC2CC2)[C@@H]2CCCO[C@@H]21)c1cscn1 | -109
57 | Cc1[nH]c2cc(C3CCCCN3C(=O)C3CC3)nn2c(=O)c1C (configuration not stated) | -5.34
